From ChEMBL document CHEMBL1629660, “Pharmacodynamics of tigecycline against phenotypically diverse Staphylococcus aureus isolates in a murine thigh model” (Antimicrob Agents Chemother, 2009)
In brackets after ≈: the same amount, converted by molar mass.

Key:
[1] = AUC in neutropenic ICR mouse infected with Staphylococcus aureus ATCC 29213 at 6.25 to 50 mg/kg, sc; format: ADME, organism-based; design: dose 6.25-50 mg/kg, route subcutaneous; conditions: plasma
Procedure, shortened: (§1)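 Neutropenic female ICR mice (cyclophosphamide 150 and 100 mg/kg ip, 4 days and 1 day before inoculation), both thighs inoculated im with ~10^7 CFU/ml of ATCC 29213. Single sc doses of 50, 25, 12.5 or 6.25 mg/kg. Cardiac blood taken from groups of six at 8–12 times over 0.5–24 h. Serum measured by HPLC (linear 0.05–5 µg/ml). Two-compartment fit by nonlinear least squares; AUC by trapezoidal rule.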

[2] = Protein binding in methicillin-sensitive Staphylococcus aureus ATCC 29213-infected neutropenic ICR mouse serum at 25 mg/kg, sc by HPLC; format: ADME, organism-based; design: dose 25 mg/kg, route subcutaneous; conditions: read-out: PB (converted)
[3] = fAUC/MIC in methicillin-sensitive Staphylococcus aureus ATCC 29213-infected neutropenic ICR mouse at 50% effective exposure index; format: functional
Procedure, shortened: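 fT>MIC, fCmax/MIC and fAUC/MIC were built from the serum pharmacokinetics, protein binding, modal broth-microdilution MIC (triplicate, CLSI) and 24-h thigh CFU change. Each index was fit to a sigmoidal Emax model. EI50, EI80 and stasis exposures were taken from each isolate's curve.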

Staphylococcus aureus [4] = experiment: Antimicrobial activity against hospital-acquired methicillin-resistant Staphylococcus aureus isolate 152 infected in neutropenic ICR mouse assessed as change in bacterial load after 24 hrs; format: functional
Procedure, shortened: (§2)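 Female ICR mice (~25 g) made neutropenic with cyclophosphamide 150 and 100 mg/kg ip, 4 and 1 days before infection. Each thigh inoculated im with 0.1 ml of ~10^7 CFU/ml from an overnight subculture. Tigecycline sc (0.2 ml) given 2 h later as single or multiple doses of 1.56–50 mg/kg, 1.56–400 mg/kg/day, 3 mice/group. Saline-injected controls. Thighs harvested at 24 h, homogenized in saline, plated on blood agar; log10 CFU change vs 0-h controls.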

Staphylococcus aureus [5] = experiment: Antimicrobial activity against community-acquired methicillin-resistant Staphylococcus aureus isolate 156 infected in neutropenic ICR mouse assessed as decrease in bacterial density at 1.56 to 400 mg/kg, sc after 24 hrs; format: functional; conditions: dose mg/kg 1.56-400; route subcutaneous; procedure, shortened: as §2
[6] = fAUC/MIC in methicillin-sensitive Staphylococcus aureus ATCC 25923-infected neutropenic ICR mouse at stasis dose; format: functional
Procedure, shortened: (§3)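 Single-dose serum PK in infected neutropenic mice (sc 6.25–50 mg/kg; HPLC; two-compartment fit; AUC by trapezoidal rule; lower doses simulated). Free fraction from ultrafiltration of spiked mouse serum, in triplicate. Free exposures divided by modal MIC and plotted against 24-h log10 CFU change with a sigmoidal Emax model; EI50, EI80 and stasis values read from the fitted curves.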

[7] = Cmax in neutropenic ICR mouse infected with Staphylococcus aureus ATCC 29213 at 25 mg/kg, sc by HPLC; format: ADME, organism-based; design: dose 25 mg/kg, route subcutaneous; conditions: in vivo; procedure, shortened: as §1
Staphylococcus aureus [8] = experiment: Antimicrobial activity against Hospital-acquired methicillin-resistant Staphylococcus aureus isolate 56 by broth microdilution method; format: functional
Procedure, shortened: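 Tigecycline MIC by CLSI broth microdilution, run in triplicate; modal MIC reported. Isolates stored at –80°C in double-strength skim milk and subcultured twice on Trypticase soy agar with 5% sheep blood before use.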

Staphylococcus aureus [9] = experiment: Antimicrobial activity against community acquired methicillin-resistant Staphylococcus aureus isolate 156 infected in immunocompetent ICR mouse assessed as reduction in bacterial load at […] after 24 hrs; format: functional
Procedure, shortened: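 Non-neutropenic ICR mice (no cyclophosphamide). Each thigh inoculated im with 0.1 ml of ~10^8 CFU/ml. Tigecycline given sc once daily at 1.56, 3.13, 6.25 or 12.5 mg/kg starting 2 h post-infection, 3 mice/group. Thighs harvested at 24 h, homogenized, plated on blood agar; log10 CFU change vs 0-h controls.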

[10] = fAUC/MIC in hospital-acquired methicillin-resistant Staphylococcus aureus isolate 56-infected neutropenic ICR mouse at stasis dose; format: functional; procedure, shortened: as §3
[11] = r2 for fAUC/MIC in methicillin-sensitive Staphylococcus aureus ATCC 25923-infected neutropenic ICR mouse
[12] = r2 for fAUC/MIC in community acquired methicillin-resistant Staphylococcus aureus isolate 156-infected neutropenic ICR mouse
[13] = r2 of fCmax/MIC in hospital-acquired methicillin-resistant Staphylococcus aureus isolate 56-infected neutropenic ICR mouse
[14] = AUC (0 to 24 hrs) in neutropenic ICR mouse infected with Staphylococcus aureus ATCC 29213 at 12.5 mg/kg, sc by HPLC; format: ADME, organism-based; design: time < 24 hr, dose 12.5 mg/kg, route subcutaneous; conditions: plasma; procedure, shortened: as §1
Staphylococcus aureus [15] = experiment: Antimicrobial activity against community acquired methicillin-resistant Staphylococcus aureus isolate 156 infected in neutropenic ICR mouse assessed as change in bacterial load at 12.5 […] after 24 hrs; format: functional; procedure, shortened: as §2
[16] = fAUC/MIC in hospital-acquired methicillin-resistant Staphylococcus aureus isolate 152-infected neutropenic ICR mouse at 50% effective exposure index; format: functional; procedure, shortened: as §3
[17] = Elimination half life in neutropenic ICR mouse infected with methicillin-sensitive Staphylococcus aureus ATCC 29213 at 12.5 mg/kg, sc by HPLC; format: ADME, organism-based; design: dose 12.5 mg/kg, route subcutaneous; conditions: in vivo, read-out: beta t1/2 (converted); procedure, shortened: as §1
[18] = Plasma protein binding in mouse; format: ADME, cell-free; conditions: read-out: PPB (converted)
[19] = Protein binding in methicillin-sensitive Staphylococcus aureus ATCC 29213-infected neutropenic ICR mouse serum at 6 µg/ml by HPLC; conditions: read-out: PB (converted)
[20] = fAUC/MIC in hospital-acquired methicillin-resistant Staphylococcus aureus isolate 152-infected neutropenic ICR mouse at 80% effective exposure index; format: functional; procedure, shortened: as §3
[21] = Protein binding in methicillin-sensitive Staphylococcus aureus ATCC 29213-infected neutropenic ICR mouse serum at 1.5 µg/ml by HPLC; conditions: read-out: PB (converted)
[22] = r2 of fCmax/MIC in community acquired methicillin-resistant Staphylococcus aureus isolate 147-infected neutropenic ICR mouse
[23] = r2 for fCmax/MIC in community acquired methicillin-resistant Staphylococcus aureus isolate 144-infected neutropenic ICR mouse
[24] = fAUC/MIC in community acquired methicillin-resistant Staphylococcus aureus isolate 147-infected neutropenic ICR mouse at 50% effective exposure index; format: functional; procedure, shortened: as §3
[25] = r2 for fAUC/MIC in methicillin-sensitive Staphylococcus aureus ATCC 29213-infected neutropenic ICR mouse
[26] = fAUC/MIC in community acquired methicillin-resistant Staphylococcus aureus isolate 156 infected-immunocompetent ICR mouse at 6.25 […], sc QD; format: functional
Procedure, shortened: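 Derived from neutropenic-mouse serum PK (HPLC, two-compartment fit) with ultrafiltration protein-binding correction, divided by modal MIC.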

[27] = Protein binding in methicillin-sensitive Staphylococcus aureus ATCC 29213-infected neutropenic ICR mouse serum at 50 mg/kg, sc by HPLC; format: ADME, organism-based; design: dose 50 mg/kg, route subcutaneous; conditions: read-out: PB (converted)

Compound: CN(C)c1cc(NC(=O)CNC(C)(C)C)c(O)c2c1C[C@H]1C[C@H]3[C@H](N(C)C)C(O)=C(C(N)=O)C(=O)[C@@]3(O)C(O)=C1C2=O [TIGECYCLINE]
- AUC [1]: 1200 ng·h/mL
- fraction unbound [2]: 0.075
- fAUC/MIC [3]: 0.6
- log10CFU/ml (Staphylococcus aureus [4]): 1.8
- CFU (Staphylococcus aureus [5]): 1.5
- fAUC/MIC [6]: 5.3
- Cmax [7]: 5330 ng/mL
- MIC (Staphylococcus aureus [8]): 0.5 µg/mL (≈ 0.854 µM)
- log10cfu (Staphylococcus aureus [9]): 1.8
- fAUC/MIC [10]: 2.5
- r2 [11]: 0.877
- r2 [12]: 0.97
- r2 [13]: 0.704
- AUC(0-t) at 24 h [14]: 9100 ng·h/mL
- log10CFU/ml (Staphylococcus aureus [15]): -1.1
- fAUC/MIC [16]: 1.5
- half-life [17]: 10.1 h
- fraction unbound [18]: 0.188
- fraction unbound [19]: 0.069
- fAUC/MIC [20]: 2.8
- fraction unbound [21]: 0.173
- r2 [22]: 0.892
- r2 [23]: 0.77
- fAUC/MIC [24]: 1.5
- r2 [25]: 0.983
- fAUC/MIC [26]: 7.2
- fraction unbound [27]: 0.071
